Screening data from PubChem BioAssay.
UBC13 inh: UBC13 polyubiquitin chain formation inhibitors, primary screen, biochemical, TR-FRET, uHTS; Ubiquitin-conjugating enzyme E2 N (Homo sapiens), P61088; inhibition, % at 20 µM; actives 0.47% (n = 330,000); in the data active = inhibition above about 45%, passing the limit was not always enough
Target sequence (P61088 whole entry, looked up): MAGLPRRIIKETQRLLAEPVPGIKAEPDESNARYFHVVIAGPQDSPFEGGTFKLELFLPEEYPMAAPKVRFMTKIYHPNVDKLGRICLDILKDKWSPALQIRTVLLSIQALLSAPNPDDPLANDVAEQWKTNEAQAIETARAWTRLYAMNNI
MEKK2 WT-MEK5: modulators of MEK5 binding to wildtype MEKK2, primary screen, biochemical, multiplex bead flow cytometry, Alexa488-MEK5 | Mitogen-activated protein kinase kinase kinase 2 (Homo sapiens), Q9Y2U5 | Alexa488-MEK5 binding to MEKK2 WT; actives lie on both sides | binding response (% of control), % at 10 µM | actives 1.1% (n = 290,000) | AID 1531, 2009; in the data active = binding response below about 67% or above about 130%
MEKK2 mut-MEK5: MEK5 binding signal on mutant MEKK2 PB1, primary screen, biochemical, multiplex bead flow cytometry, Alexa488-MEK5. Alexa488-MEK5 binding to MEKK2 mutant. percent response, % at 10 µM. actives 0.35% (n = 290,000). AID 1530, 2009; in the data active = percent response above about 24%, passing the limit was not always enough
Pemphigus Ab inh: inhibitors of pemphigus antibody binding to DSG3, primary screen, biochemical, bead-based, flow cytometry, scFv-GFP | DSG3-coupled beads, scFv-anti-DSG3-GFP binding; hits give low values | actives 0.48% (n = 310,000) | binding (percent of control), % at 10 µM;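 active = binding more than 3 SD below its plate's average and above zero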;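 also: hits lower antibody fragment binding to DSG3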
MEKK3 PB1 HTS: modulators of MEKK3-MEK5 PB1 binding, primary screen, biochemical, wildtype MEKK3, multiplex bead flow cytometry, Alexa488-MEK5; actives 1.4% (n = 290,000); AID 1529, 2009; bead-based flow cytometry, Alexa488-MEK5 binding to MEKK3; actives lie on both sides; 0 = blocked by unlabeled MEK5, 100 = vehicle; binding response (% of control), % at 10 µM; Mitogen-activated protein kinase kinase kinase 3 (Homo sapiens), Q99759;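 active = binding response more than 3 SD above or below the average of its plate-row segment, actives on both sides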;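 also: Alexa488 bead fluorescence after subtracting the streptavidin-only scavenger bead signal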
Apaf-1 inh: inhibitors of human Apaf-1 apoptosome, primary screen, biochemical, DEVD-Rh110 fluorescence, uHTS; reconstituted apoptosome caspase-3 activity; inhibition, % at 20 µM; actives 0.71% (n = 330,000); Apoptotic protease-activating factor 1 (Homo sapiens), O14727; active = inhibition of at least 40% at 20 µM;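 also: plate controls were DMSO wells for no effect and DEVD-CHO caspase inhibitor wells for full effect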
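System: reconstituted apoptosome with Apaf-1, cytochrome c, caspase-9, procaspase-3, dATP; Signal: Rh110 fluorescence intensity; Schedule: 30 min compound preincubation, 50 min activation, room temperature; Reagent: cytochrome c trigger plus (Z-DEVD)2-Rh110 caspase-3 substrate.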
MEKK2wt confirm: modulators of MEK5 binding to wildtype MEKK2, confirmation, biochemical, single concentration, multiplex bead flow cytometry; shares compounds with MEKK3 PB1 HTS; Alexa488-MEK5 binding to MEKK2 WT; actives lie on both sides; binding response (% of control), % at 10 µM; actives 2.4% (n = 5,900); in the data active = binding response below about 16% or above about 210%; inactive = in between
MEKK2mut confirm: mutant MEKK2 PB1-MEK5 binding signal retest – biochemical, single concentration, multiplex bead flow cytometry, confirmation | shares compounds with MEKK3 PB1 HTS | Alexa488-MEK5 binding to MEKK2 mutant | percent response, % at 10 µM | actives 2% (n = 5,900) | AID 1893, 2009; in the data active = percent response mostly above about 71%, no sharp cut-off; inactive = mostly below about 38%;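 also: higher means compound restores mutant binding toward wildtype level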
MEKK3 confirm: MEKK3 wild-type PB1 binding to MEK5, inhibitors, confirmation, biochemical, bead multiplex flow cytometry, single concentration, wildtype; Alexa488-MEK5 binding to MEKK3; hits give low values; AID 1894, 2009; shares compounds with MEKK3 PB1 HTS; binding response (% of control), % at 10 µM; actives 1.8% (n = 5,900);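 active = binding response below 72% of control, or above a set upper limit, though filed actives all read lower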;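 also: 100% = DMSO only wells and 0% = binding blocked by excess unlabeled MEK5; lower values mean stronger disruption of MEK5 binding to MEKK3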
* = called active by the depositor; nt = no result given; [ ] = dose if it differs, or a comment. Most compounds without a hit are left out; they make up all but 3.2% or so of the library.

SMILES	UBC13 inh	MEKK2 WT-MEK5	MEKK2 mut-MEK5	Pemphigus Ab inh	MEKK3 PB1 HTS	Apaf-1 inh	MEKK2wt confirm	MEKK2mut confirm	MEKK3 confirm
Cc1cccc(OP(N)(=O)Oc2cccc(C)c2)c1	3.5	120.0	29.0	105.3	132.0*	-3.5	92.0	-12.0	97.0
CN1/C(=C\C=C2C(=O)NC(=O)NC2=O)C(C)(C)c2ccccc21	-132.6	103.0	-9.0	114.2	105.0	14.3	nt	nt	nt
Cc1cccnc1-n1c(C)nc2ccccc2c1=O	7.9	90.0	-4.0	101.9	91.0	-1.6	nt	nt	nt
NNCc1ccccc1	nt	nt	nt	105.5	nt	nt	nt	nt	nt
CC(C)(CN)CC(=O)O	8.6	84.0	-8.0	107.5	89.0	-7.2	nt	nt	nt
CCOc1cc2c(cc1OCC)-n1cccc1C(c1ccc(C(C)C)cc1)NC2 (centres undefined)	24.6	141.0*	20.0	114.7	103.0	16.5	145.0	22.0	107.0
N#Cc1c(Cl)nc(Cl)c2c1CCN(Cc1ccccc1)C2	15.8	114.0	2.0	98.1	183.0*	2.9	104.0	3.0	99.0
O=C(N/N=C/c1c(O)n(CCC2=CCCCC2)c(=S)[nH]c1=O)c1ccccc1	-18.5	108.0	0.0	109.5	154.0*	9.3	99.0	-2.0	104.0
CN(C)Cc1c[nH]c2ccc([N+](=O)[O-])cc12	nt	nt	nt	118.7	nt	nt	nt	nt	nt
CC(=NCCCn1ccnc1)c1c(O)n(C2CCCCC2)c(=O)[nH]c1=O	-3.5	113.0	23.0	118.0	132.0*	-7.2	103.0	-2.0	106.0
CCOC(=O)c1c(/N=C/c2c(O)n(-c3ccccc3F)c(=S)[nH]c2=O)sc2c1CCCC2	-3.4	64.0*[inhibitor]	-34.0	97.7	91.0	2.3	51.0	-23.0	92.0
N[C@@H]1CCCC[C@H]1N.O=C(O)C(=O)O.[Pt]	5.1	104.0	3.0	nt	104.0	-17.0	nt	nt	nt
O=C1NC(=O)C(CCc2ccncc2)(Cc2ccc([N+](=O)[O-])cc2)C(=O)N1	8.1	107.0	0.0	75.8	140.0*	-10.8	100.0	2.0	100.0
CC(C)CCn1c(=O)c(C(=O)NCc2ccco2)c(O)c2ccccc21	0.5	102.0	16.0	99.9	109.0	-5.0	nt	nt	nt
N=C1c2ccccc2CN1NC(=O)c1ccc(Br)o1	-1.8	104.0	1.0	102.6	105.0	-3.1	nt	nt	nt
NCCCN1CCN(c2ccccc2)CC1	-6.7	152.0*	28.0	106.0	98.0	-2.2	133.0	25.0	101.0
COc1ccc([C@@H](O)[C@@H](N)c2ccccc2)cc1	-0.3	nt	nt	103.7	nt	-18.5	nt	nt	nt
O=C1NC(=O)N(Cc2ccccc2)C(=O)/C1=C/N1CCCc2ccccc21	-25.5	107.0	0.0	101.6	140.0*	-0.7	89.0	2.0	94.0
COc1ccc2[nH]cc(CCN)c2c1	1.8	152.0*	14.0	106.2	91.0	-0.3	111.0	12.0	99.0
Cc1cc(N2CCCCC2)ccc1C=C1C(=O)N(C)C(=S)N(C)C1=O	-5.8	29.0*[inhibitor]	-2.0	102.3	90.0	12.2	87.0	-5.0	88.0
